Laboratory results: PubChem BioAssay
Active and inactive are the calls of the source.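 Rule for the calls, unless noted: active = current rise at least 3 SD above the untreated control mean in each of two repeat wells; inactive = the rest.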

How the values were obtained:
[1] = thallium flux activation in parental CHO cells, counter-screen for KCNQ1 potentiator project (AID 493006;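 active = duplicate-averaged activation above buffer control mean plus 5 SD of those controls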;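 for activation: fluorescence ratio of max minus min over baseline after K+ and Tl+ depolarization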); details: parental CHO-K1 cells, FluxOR thallium flux, at 10 µM; active compounds read high
Summary of the method: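 Assay system: parental CHO-K1 cells lacking KCNQ1, loaded with FluxOR thallium dye; timing: dye 90 min RT, compound 20 min RT; signal: kinetic thallium-flux fluorescence; repeats: duplicate wells per compound, percent values averaged; benchmarks: buffer and R-L3 controls; reagent: Potassium/thallium depolarization pulse; read-out: fluorescence change ratio scaled 0% buffer, 100% R-L3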

[2] = biological target: Potassium voltage-gated channel subfamily KQT member 1 (Homo sapiens) (UniProt P51787); test: KCNQ1 potassium channel potentiators, confirmation, FluxOR thallium flux, CHO cells, duplicates (AID 493007;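 active = potentiation averaged over duplicate wells exceeding buffer-only control mean by more than 3 SD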;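 for outcome: cells depolarized by a potassium plus thallium sulfate stimulus after compound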); details: KCNQ1 cell line, FluxOR thallium flux fluorescence, at 10 µM; active compounds read high, % of reference activator effect, buffer zero
Potassium voltage-gated channel subfamily KQT member 1 (Homo sapiens), sequence (P51787 whole entry, looked up): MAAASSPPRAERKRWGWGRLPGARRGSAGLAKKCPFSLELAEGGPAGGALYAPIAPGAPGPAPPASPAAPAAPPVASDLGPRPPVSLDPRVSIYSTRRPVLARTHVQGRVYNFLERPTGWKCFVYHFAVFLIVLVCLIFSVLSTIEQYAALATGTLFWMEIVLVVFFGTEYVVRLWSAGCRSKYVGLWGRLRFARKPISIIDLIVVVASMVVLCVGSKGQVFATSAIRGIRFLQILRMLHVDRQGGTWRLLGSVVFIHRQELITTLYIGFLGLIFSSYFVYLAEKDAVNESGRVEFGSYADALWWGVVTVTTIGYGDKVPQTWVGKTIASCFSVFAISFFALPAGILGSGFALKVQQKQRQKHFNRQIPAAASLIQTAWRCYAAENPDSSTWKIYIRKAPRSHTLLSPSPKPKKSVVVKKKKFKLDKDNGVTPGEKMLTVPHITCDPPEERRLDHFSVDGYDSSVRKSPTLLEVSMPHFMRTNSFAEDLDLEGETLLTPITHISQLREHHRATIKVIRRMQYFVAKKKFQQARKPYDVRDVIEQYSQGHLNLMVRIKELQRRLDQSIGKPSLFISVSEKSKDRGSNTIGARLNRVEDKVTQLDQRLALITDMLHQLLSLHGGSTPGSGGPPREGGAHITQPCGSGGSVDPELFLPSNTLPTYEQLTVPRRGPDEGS
Summary of the method: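 material = CHO cells stably expressing the KCNQ1 potassium channel | repeats = duplicate wells per compound | measure = percent activation between buffer and R-L3 responses | signal = FluxOR thallium-flux fluorescence, kinetic read | schedule = FluxOR dye loading 90 min, compound exposure 20 min, room temperature | control set = buffer and R-L3 controls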

[3] = biological target: Potassium voltage-gated channel subfamily KQT member 2 (Rattus norvegicus) (UniProt O88943); test: rat KCNQ2 channel potentiation, selectivity assay for KCNQ1 potentiator project, KCNQ2-CHO-K1 cells (AID 493009;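 active = mean duplicate potentiation above the buffer control mean plus 5 SD of buffer wells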;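 note: assay conditions were tuned for KCNQ1 rather than KCNQ2 modulators; signal is max minus min fluorescence divided by baseline after thallium stimulus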); details: FluxOR thallium flux fluorescence, at 10 µM; active compounds read high, scaled: buffer 0, activator control 100
Potassium voltage-gated channel subfamily KQT member 2 (Rattus norvegicus), sequence (O88943 whole entry, looked up): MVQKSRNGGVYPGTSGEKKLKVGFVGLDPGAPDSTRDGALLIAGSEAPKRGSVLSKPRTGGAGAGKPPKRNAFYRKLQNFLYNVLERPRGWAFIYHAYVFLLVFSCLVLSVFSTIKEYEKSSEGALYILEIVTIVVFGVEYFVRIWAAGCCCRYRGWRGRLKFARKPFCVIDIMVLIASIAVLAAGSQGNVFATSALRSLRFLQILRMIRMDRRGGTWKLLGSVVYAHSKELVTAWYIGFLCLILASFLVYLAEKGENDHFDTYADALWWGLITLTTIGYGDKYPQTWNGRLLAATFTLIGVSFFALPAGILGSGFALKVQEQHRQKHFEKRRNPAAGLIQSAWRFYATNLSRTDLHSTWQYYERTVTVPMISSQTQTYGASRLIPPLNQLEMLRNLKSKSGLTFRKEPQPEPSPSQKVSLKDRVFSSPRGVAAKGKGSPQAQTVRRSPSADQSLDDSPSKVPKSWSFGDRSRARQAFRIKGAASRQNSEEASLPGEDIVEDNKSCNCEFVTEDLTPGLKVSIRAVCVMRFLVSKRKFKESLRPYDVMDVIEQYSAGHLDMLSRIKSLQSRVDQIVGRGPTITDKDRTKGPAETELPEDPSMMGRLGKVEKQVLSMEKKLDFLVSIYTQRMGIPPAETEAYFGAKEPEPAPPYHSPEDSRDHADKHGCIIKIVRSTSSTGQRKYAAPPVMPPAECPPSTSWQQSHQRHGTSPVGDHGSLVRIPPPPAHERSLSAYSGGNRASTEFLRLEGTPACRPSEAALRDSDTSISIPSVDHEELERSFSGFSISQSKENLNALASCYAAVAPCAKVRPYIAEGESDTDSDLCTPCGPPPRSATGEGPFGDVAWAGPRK

[4] = biological target: Potassium voltage-gated channel subfamily KQT member 1 (Homo sapiens) (UniProt P51787); test: KCNQ1 channel current potentiators, confirmation, orthogonal assay for KCNQ1 potentiator project, IonWorks patch clamp, KCNQ1-CHO cells (AID 493184); details: automated patch clamp current, at 10 µM; active compounds read high
Summary of the method: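 Assay system – CHO cells carrying KCNQ1 · Medium – pH 7.4 external bath · Probe or stimulus – depolarizing pulse to +40 mV from -90 mV · Compound dosing – one dose, 10 µM final · Measured by – automated perforated-patch electrophysiology · Measure – % potentiation of steady-state current relative to pre-compound · Repeats – two replicates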

## CCOC(=O)CSc1nc2ccccc2c(=O)n1-c1ccc(C)cn1
[1]
  outcome: inactive
[2]
  outcome: inactive
[3]
  outcome: inactive
[4]
  outcome: inactive

## S=c1[nH]cnc2scc(-c3ccccc3)c12
[1]
  activation: 192% (active)
[2]
  potentiation: 52% (active)
[3]
  potentiation: 205% (active)
[4]
  outcome: inactive

## CCCCn1c(=S)[nH]c2ncccc2c1=O
[1]
  outcome: inactive
[2]
  potentiation: 34.5% (active)
[3]
  potentiation: 173% (active)
[4]
  outcome: inactive

## CCN(C(=O)c1cc2cc3ccc(C)cc3nc2o1)c1ccc(OC)cc1
[1]
  outcome: inactive
[2]
  outcome: inactive
[3]
  outcome: inactive
[4]
  outcome: inactive

## CCc1ccc(S(=O)(=O)Nc2cc3c(cc2N2CCCCC2)n(C)c(=O)c(=O)n3C)cc1
[1]
  outcome: inactive
[2]
  outcome: inactive
[3]
  outcome: inactive
[4]
  outcome: inactive

## CN1CCN(c2ccccc2NC(=S)NC(=O)c2cc3ccccc3o2)CC1
[1]
  outcome: inactive
[2]
  outcome: inactive
[3]
  outcome: inactive
[4]
  outcome: inactive

## O=C(O)CCC(=O)Nc1ccc(S(=O)(=O)c2ccc(NC(=O)CCC(=O)O)cc2)cc1
[1]
  outcome: inactive
[2]
  outcome: inactive
[3]
  outcome: inactive
[4]
  outcome: inactive

## COc1ccc(CCN=C(N)NS(=O)(=O)c2ccc(F)cc2)cc1OC
[1]
  outcome: inactive
[2]
  outcome: inactive
[3]
  outcome: inactive
[4]
  outcome: inactive

## Oc1c(N=NC(=S)Nc2ccccc2F)c2ccccc2n1Cc1ccccc1F
[1]
  activation: 142% (active)
[2]
  potentiation: 64% (active)
[3]
  potentiation: 169% (active)
[4]
  outcome: inactive

## NC(=O)c1ccccc1NC(=O)N1CCOCC1
[1]
  outcome: inactive
[2]
  outcome: inactive
[3]
  outcome: inactive
[4]
  outcome: inactive

## Cc1cc(Cl)ccc1OCC(=O)N/N=C1\CC2C=CCC12 (stereo not given)
[1]
  outcome: inactive
[2]
  outcome: inactive
[3]
  outcome: inactive
[4]
  outcome: inactive

## CC/C(=N/NC(=O)c1ccc(Br)o1)c1ccc(Cl)cc1
[1]
  outcome: inactive
[2]
  outcome: inactive
[3]
  outcome: inactive
[4]
  outcome: inactive

## CCN(CC(=O)Nc1ccc(OC)cc1)C(=O)CSCC(=O)Nc1ccc(C)cc1
[1]
  outcome: inactive
[2]
  outcome: inactive
[3]
  outcome: inactive
[4]
  outcome: inactive

## O=C(O)CCCN1C(=O)C2C3c4ccccc4C(c4ccccc43)[C@@H]2C1=O (stereo not given in full)
[1]
  outcome: inactive
[2]
  outcome: inactive
[3]
  outcome: inactive
[4]
  outcome: inactive

## COc1ccc2cc(CCNC(=O)C3CCCC3)c(=O)[nH]c2c1
[1]
  outcome: inactive
[2]
  outcome: inactive
[3]
  outcome: inactive
[4]
  outcome: inactive

## COc1ccc2[nH]c3c(c2c1)CCNC3C1CC=C(C)CC1 (stereo not given)
[1]
  outcome: inactive
[2]
  outcome: inactive
[3]
  outcome: inactive
[4]
  outcome: inactive

## Oc1c(Br)cc(Br)cc1/C=N/c1nc2c(s1)CCCC2
[1]
  activation: 186% (active)
[2]
  potentiation: 22% (active)
[3]
  outcome: inactive
[4]
  outcome: inactive

## COc1ccc(-n2nc(C(=O)NCC(=O)N3CCC(C(N)=O)CC3)c3ccccc3c2=O)cc1
[1]
  outcome: inactive
[2]
  outcome: inactive
[3]
  outcome: inactive
[4]
  outcome: inactive

## CCOc1ccc2nc(Nc3nc4ccc(NC(C)=O)cc4s3)sc2c1
[1]
  outcome: inactive
[2]
  outcome: inactive
[3]
  outcome: inactive
[4]
  outcome: inactive

## COc1ccc(OCC(=O)NC(=S)Nc2ccc(N3CCOCC3)c(Cl)c2)cc1
[1]
  activation: 142% (active)
[2]
  potentiation: 33.5% (active)
[3]
  outcome: inactive
[4]
  outcome: inactive

## CC(C)n1c(=S)[nH]c2scc(-c3cccs3)c2c1=O
[1]
  activation: 491% (active)
[2]
  potentiation: 200% (active)
[3]
  potentiation: 465% (active)
[4]
  outcome: inactive

## CS(=O)(=O)N1CCN(c2ccccc2NC(=O)CSc2nnc(-c3ccco3)o2)CC1
[1]
  outcome: inactive
[2]
  outcome: inactive
[3]
  outcome: inactive
[4]
  outcome: inactive

## O=C(NC(=S)Nc1nc2ccccc2s1)c1ccco1
[1]
  activation: 183% (active)
[2]
  potentiation: 31% (active)
[3]
  potentiation: 172% (active)
[4]
  outcome: inactive

## Cc1c(Cl)cccc1NC(=O)Cn1c(CCC(=O)O)ccc1-c1ccccc1
[1]
  outcome: inactive
[2]
  outcome: inactive
[3]
  outcome: inactive
[4]
  outcome: inactive

## Cc1ccc(-c2cc(C(=O)NCc3ccccn3)c3ccccc3n2)cc1C
[1]
  outcome: inactive
[2]
  outcome: inactive
[3]
  outcome: inactive
[4]
  outcome: inactive

## CCN(CC)S(=O)(=O)c1cc(OC)ccc1N=Nc1ccc(O)c2ncccc12
[1]
  outcome: inactive
[2]
  potentiation: 37.5% (active)
[3]
  potentiation: 148% (active)
[4]
  outcome: inactive

## O=C(CN1CCOCC1)N1CCN(c2nnc(-c3ccccc3)c3ccccc23)CC1
[1]
  outcome: inactive
[2]
  outcome: inactive
[3]
  outcome: inactive
[4]
  outcome: inactive

## S=C(Nc1ccc(Br)cc1)N1CCn2cccc2C1c1cccnc1 (stereo not given)
[1]
  outcome: inactive
[2]
  outcome: inactive
[3]
  outcome: inactive
[4]
  outcome: inactive

## S=c1nc(-c2ccccc2)[nH]c2ccc(Br)cc12
[1]
  activation: 578% (active)
[2]
  potentiation: 294% (active)
[3]
  potentiation: 602% (active)
[4]
  outcome: inactive

## COc1ccc(/C=C2/SC(=S)N(NS(=O)(=O)c3ccccc3)C2=O)cc1
[1]
  activation: 195% (active)
[2]
  potentiation: 84.5% (active)
[3]
  potentiation: 180% (active)
[4]
  outcome: inactive

## O=C1CN(C(=O)CSc2nc3cc(Cl)ccc3c(=O)n2Cc2ccccc2)c2ccccc2N1
[1]
  outcome: inactive
[2]
  potentiation: 22.5% (active)
[3]
  outcome: inactive
[4]
  outcome: inactive

## Cc1ccc(CN2CCN(/N=C/C(Br)=C\c3ccccc3)CC2)cc1
[1]
  outcome: inactive
[2]
  outcome: inactive
[3]
  outcome: inactive
[4]
  outcome: inactive

## CCOC(=O)c1cnc2c(C)c(Cl)ccc2c1N1CCN(CC)CC1
[1]
  outcome: inactive
[2]
  outcome: inactive
[3]
  outcome: inactive
[4]
  outcome: inactive

## O=C(NC(=S)N(Cc1ccccc1)Cc1ccccc1)c1ccccc1F
[1]
  activation: 225% (active)
[2]
  potentiation: 208% (active)
[3]
  potentiation: 338% (active)
[4]
  outcome: inactive

## COCCn1cnc2c1c(=O)n(CC#N)c(=O)n2Cc1ccccc1
[1]
  outcome: inactive
[2]
  outcome: inactive
[3]
  outcome: inactive
[4]
  outcome: inactive

## Cc1[nH]n2c(=O)cc(C(C)(C)C)nc2c1-c1ccccc1
[1]
  activation: 227% (active)
[2]
  potentiation: 33.5% (active)
[3]
  potentiation: 224% (active)
[4]
  outcome: inactive

## Cc1cccc(-n2c(C)cc(/C=N/NC(N)=S)c2C)c1
[1]
  outcome: inactive
[2]
  outcome: inactive
[3]
  outcome: inactive
[4]
  outcome: inactive

## N#CC(c1cccc(Cl)c1)c1ccc2c(C(F)(F)F)cc(C(F)(F)F)nc2n1 (stereo not given)
[1]
  activation: 144% (active)
[2]
  potentiation: 234% (active)
[3]
  potentiation: 298% (active)
[4]
  outcome: inactive

## O=C(COc1cccnc1[N+](=O)[O-])Nc1cccc(S(=O)(=O)N2CCCCC2)c1
[1]
  outcome: inactive
[2]
  outcome: inactive
[3]
  outcome: inactive
[4]
  outcome: inactive

## O=C(c1cccc(-c2ccccc2F)c1)N1CC[C@@H](N2CCC(O)CC2)[C@H](O)C1
[1]
  outcome: inactive
[2]
  outcome: inactive
[3]
  outcome: inactive
[4]
  outcome: inactive

## CCCCNC(=S)NNC(=O)c1nn(C)c(C)c1Cl
[1]
  outcome: inactive
[2]
  outcome: inactive
[3]
  outcome: inactive
[4]
  outcome: inactive

## CN(C)/C=N/S(=O)(=O)c1cccn1-c1ncc(C(F)(F)F)cc1Cl
[1]
  outcome: inactive
[2]
  outcome: inactive
[3]
  outcome: inactive
[4]
  outcome: inactive

## Cc1ccc2cccnc2c1NC(=S)NC(=O)c1ccccc1
[1]
  outcome: inactive
[2]
  outcome: inactive
[3]
  outcome: inactive
[4]
  outcome: inactive

## CCOC(=O)c1c(NC(=O)C(C)N2CCN(C(=O)c3ccco3)CC2)sc2c1CCCC2 (stereo not given)
[1]
  outcome: inactive
[2]
  potentiation: 53% (active)
[3]
  potentiation: 160% (active)
[4]
  outcome: inactive

## NC(=O)c1nsc(C(=O)N(CC(=O)NC2CCCCC2)c2ccc(Cl)cc2)c1N
[1]
  outcome: inactive
[2]
  outcome: inactive
[3]
  outcome: inactive
[4]
  outcome: inactive

## O=C(NC(=S)N(CC1CCC1)CC1CCCO1)c1cccc([N+](=O)[O-])c1 (stereo not given)
[1]
  activation: 224% (active)
[2]
  potentiation: 74.5% (active)
[3]
  potentiation: 216% (active)
[4]
  outcome: inactive

## CC(=O)N/C(=C/c1ccc2c(c1)OCO2)C(=O)O
[1]
  outcome: inactive
[2]
  outcome: inactive
[3]
  outcome: inactive
[4]
  outcome: inactive

## O=C(N/N=C/c1ccc(Sc2ccccn2)o1)c1cc2ccccc2cc1O
[1]
  activation: 213% (active)
[2]
  potentiation: 70% (active)
[3]
  potentiation: 277% (active)
[4]
  outcome: inactive

## Cc1ccc(F)cc1S(=O)(=O)NCc1ccc(N2CCN(C)CC2)cc1
[1]
  outcome: inactive
[2]
  outcome: inactive
[3]
  outcome: inactive
[4]
  outcome: inactive

## COc1ccc(CNC(=O)COC(=O)/C=C/c2ccc(Cl)cc2)cc1
[1]
  outcome: inactive
[2]
  outcome: inactive
[3]
  outcome: inactive
[4]
  outcome: inactive

## CCCCCn1c(=O)c(F)cn(Cc2ccc(OC)c([N+](=O)[O-])c2)c1=O
[1]
  outcome: inactive
[2]
  outcome: inactive
[3]
  outcome: inactive
[4]
  outcome: inactive

## Oc1c(Br)cc(Br)cc1C=Nc1ccc2c(c1)OCCO2
[1]
  activation: 159% (active)
[2]
  outcome: inactive
[3]
  outcome: inactive
[4]
  outcome: inactive

## OC(C#CCCN1CCCCC1)(c1ccccc1)c1ccccc1
[1]
  outcome: inactive
[2]
  outcome: inactive
[3]
  outcome: inactive
[4]
  outcome: inactive

## COc1cccc(-c2cn(-c3cccc(C(F)(F)F)c3)c(=S)[nH]2)c1
[1]
  outcome: inactive
[2]
  outcome: inactive
[3]
  outcome: inactive
[4]
  outcome: inactive

## CCCOc1ccccc1Cn1c(=O)oc2ccc(C)cc21
[1]
  outcome: inactive
[2]
  outcome: inactive
[3]
  outcome: inactive
[4]
  outcome: inactive

## Cc1cc(C)cc(-n2ccnc2SCC(=O)Nc2nccs2)c1
[1]
  outcome: inactive
[2]
  outcome: inactive
[3]
  outcome: inactive
[4]
  outcome: inactive

## Cc1cccc(C(=O)Oc2csc(=S)n2C(=O)c2cccc(C)c2)c1
[1]
  activation: 139% (active)
[2]
  potentiation: 27% (active)
[3]
  potentiation: 158% (active)
[4]
  outcome: inactive

## O=C(Cc1cccs1)N=Nc1c(O)[nH]c2ccc(Br)cc12
[1]
  outcome: inactive
[2]
  outcome: inactive
[3]
  outcome: inactive
[4]
  outcome: inactive

## CC1CCN(S(=O)(=O)c2cccc(C(=O)N3CCN(c4ccc(F)cc4)CC3)c2)CC1
[1]
  outcome: inactive
[2]
  outcome: inactive
[3]
  outcome: inactive
[4]
  outcome: inactive

## CCC(CC)C(=O)Nc1cc([N+](=O)[O-])ccc1Cl
[1]
  outcome: inactive
[2]
  outcome: inactive
[3]
  outcome: inactive
[4]
  outcome: inactive
